High-throughput results as filed in PubChem.
SIAE inh = human SIAE inhibitors, primary screen, biochemical, fluorescence polarization, FP-Rh probe, 1536-well HTS. AID 1053197, 2014. inhibition, % at 9.66 µM. SIAE FP-Rh probe binding. actives 0.69% (n = 370,000). Sialate O-acetylesterase (Homo sapiens), Q9HAT2;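 active means inhibition above a cutoff: mean of compounds within the control limits plus 3 SD of those, cut at about 17% in these data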;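 further: 0% = plate median of compound wells and 100% = probe without SIAE protein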
Target sequence (Q9HAT2 whole entry, looked up): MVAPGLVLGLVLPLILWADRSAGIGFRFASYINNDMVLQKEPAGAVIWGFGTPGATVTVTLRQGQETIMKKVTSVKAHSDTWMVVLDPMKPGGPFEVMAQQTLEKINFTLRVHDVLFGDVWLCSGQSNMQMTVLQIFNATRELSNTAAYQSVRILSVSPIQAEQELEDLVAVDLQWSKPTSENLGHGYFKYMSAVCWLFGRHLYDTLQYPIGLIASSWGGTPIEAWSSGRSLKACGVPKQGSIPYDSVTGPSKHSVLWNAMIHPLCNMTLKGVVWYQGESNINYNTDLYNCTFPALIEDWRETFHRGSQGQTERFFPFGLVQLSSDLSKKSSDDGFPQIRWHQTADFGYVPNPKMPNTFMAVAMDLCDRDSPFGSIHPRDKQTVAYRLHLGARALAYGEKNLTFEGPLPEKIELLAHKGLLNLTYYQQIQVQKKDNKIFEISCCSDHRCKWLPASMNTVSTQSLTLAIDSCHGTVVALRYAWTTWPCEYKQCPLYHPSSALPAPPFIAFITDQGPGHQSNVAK
TCR-CD3 inh = inhibitors of human TCR-CD3 interaction, primary screen, biochemical, fluorescence, TAMRA-labeled TCR probe; inhibition, % at 9.4 µM; AID 651800, 2012; actives 0.37% (n = 360,000); T-cell receptor (TCR); in the data active means inhibition above about 19%;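 further: recombinant mutant TCR 2C K166C tagged with TAMRA read by polarization; 0% = receptor in buffer alone and 100% = receptor with positive control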
ABHD4 inh = ABHD4 inhibitors, primary screen, biochemical, fluorescence polarization, mouse. (Lyso)-N-acylphosphatidylethanolamine lipase (Mus musculus), Q8VD66. purified mABHD4, FP-Rh probe fluorescence polarization. inhibition, % at 8.92 µM. actives 0.54% (n = 370,000);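 active means inhibition exceeding the mean over every tested compound plus 3 SD, cut at about 30% in these data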;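 further: 0% = plate median of compound wells and 100% = S159A mutant with DMSO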
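Assay system: mABHD4 protein; medium: HEPES pH 7.0, NaCl, Pluronic buffer; dosing: 8.92 µM, single dose; schedule: 45 min + 60 min at 25 °C; signal: FP readout, ex 525 nm / em 598 nm; read-out: normalized percent inhibition of probe labeling; repeats: single replicate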
PRMT1 inh = PRMT1 methyltransferase inhibitors, primary screen, biochemical, fluorescence polarization. Protein arginine N-methyltransferase 1 (Homo sapiens), Q99873. recombinant PRMT1, activity-based probe fluorescence polarization. inhibition, % at 2.79 µM. actives 1.3% (n = 370,000). AID 652257, 2013;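 active means inhibition above about 21% made by adding two undisclosed values, limit read from the data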
HTRA1 inhibitor = HTRA1 serine protease inhibitors, primary screen, biochemical, fluorescence polarization, HTS; actives 0.5% (n = 340,000); recombinant HTRA1, FP-rhodamine activity-based probe; inhibition, % at 5.96 µM; Q92743; AID 504803, 2011; in the data active means inhibition above about 36%;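 further: 0% = enzyme with DMSO and 100% = wells lacking enzyme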
HTRA1 inh conf = HTRA1 protease inhibitors, retest, confirmation, biochemical, fluorescence polarization; AID 540248, 2011; actives 66% (n = 1,600); recombinant HTRA1, FP-rhodamine activity-based probe; inhibition, % at 5.96 µM; shares compounds with HTRA1 inhibitor;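 active means mean inhibition over three repeats above a set limit taken from the earlier primary screen, cut at about 37% in these data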;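 further: 0% = HTRA1 with DMSO and 100% = wells lacking HTRA1; inhibitors block probe binding so polarization drops and inhibition rises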
The depositor's hits bear a star; nt = no result given. An excerpt weighted towards active compounds, which were near 2.6% of everything screened.

SMILES	SIAE inh	TCR-CD3 inh	ABHD4 inh	PRMT1 inh	HTRA1 inhibitor	HTRA1 inh conf
COc1cccc(N2CCN(CC(=O)NCc3cccc(OC)c3OC)CC2)c1	-2.4	nt	-0.2	1.2	nt	nt
CN1CCN(C(c2ccccn2)c2cc(Cl)c3cccnc3c2O)CC1 (stereo not given)	10.8	-6.5	10.7	3.5	39.4*	65.6*
Cc1cccc(NC(=O)CSc2nnc(-c3ccco3)c(-c3ccco3)n2)c1C	nt	nt	nt	nt	49.9*	13.8
CCOC(=O)C1=NN(C(=O)c2ccc(C)cc2)C(O)(c2ccc(Cl)cc2)C1 (stereo not given)	1.4	-5.3	10.1	0.1	60.1*	72.0*
CC(C)CCNC(=O)C1COC(O)(C(Cc2ccccc2)NC(=O)[C@@H](NC(=O)OCc2ccccc2)C(C)C)CN1 (stereo not given in full)	-2.2	nt	-0.4	-3.5	nt	nt
c1coc(-c2nc3ccccc3nc2-c2ccco2)c1	25.4*	34.1*	61.7*	42.2*	51.7*	10.0
COc1ccc(-c2nn(-c3ccccc3)cc2/C=N/NC(=O)c2ccc(Br)o2)cc1	-92.1	-7.0	-12.1	2.6	-14.6	nt
C/C(=N\NC(=O)c1cc2ccccc2cc1O)c1ccccn1	7.5	-11.5	21.3	2.6	51.7*	17.9
Cc1ccc(S(=O)(=O)Nc2ccc3oc(=O)sc3c2)c(C)c1	-13.5	-1.4	-20.5	58.7*	36.9*	0.6
Cc1ccc(CNC(=O)CCS(=O)(=O)c2cc3c(cc2Br)CCN3C(=O)C2CC2)o1	-0.6	nt	4.0	1.1	nt	nt
Cc1ccc(S(=O)(=O)/N=C2/NC(=O)/C(=C\c3cc(Br)cc(Br)c3O)S2)cc1	nt	nt	nt	nt	-73.2	nt
Cc1cc(O)c(Oc2cc(C)cc(O)c2O)c(O)c1	5.5	12.8	29.0	37.6*	63.8*	81.1*
O=S(=O)(c1ccc(Cl)s1)N1CCC(c2cn3ccccc3n2)CC1	3.3	nt	-0.3	-0.3	nt	nt
Cc1ccc(Nc2c(-c3ccccn3)nc3cc(C)ccn23)cc1	8.2	4.0	9.6	-4.8	43.7*	61.5*
N/C(=N/OC(=O)c1ccccc1Cl)c1ncc([N+](=O)[O-])s1	2.5	2.6	2.0	-0.5	56.6*	34.4
COc1cccc(/C=N/Nc2ccccc2C(=O)O)c1O	-1.0	5.2	10.3	1.6	2.5	nt
Cc1ccc(S(=O)(=O)N/N=C/c2ccccc2O)cc1[N+](=O)[O-]	4.1	-4.0	8.0	7.8	0.7	nt
CC(=O)NC(c1cc(Cl)c2cccnc2c1O)C(C)C (stereo not given)	3.0	-0.2	13.9	-0.9	52.9*	72.5*
CN1c2ccccc2N(C)C1(C)c1cccc2ccccc12	5.9	4.9	10.2	19.1	47.2*	-2.4
CC(C)=CCCC1(C)C=Cc2c(c(C)cc3c2[nH]c2cc(O)ccc23)O1 (stereo not given)	14.5	12.1	2.0	-2.0	45.7*	31.5
Cc1nc(C)c(-c2ccnc(/N=C/NO)n2)s1	-1.5	-0.1	-2.2	3.2	1.2	nt
Cc1c(Cc2ccccc2)c(=O)oc2cc(O)ccc12	-1.0	2.4	-12.3	2.8	-7.6	nt
Cc1ccc(OC[C@@H](O)CN2CCC(C(O)(c3ccccc3)c3ccccc3)CC2)cc1	3.2	nt	0.6	0.9	nt	nt
COc1ccc(CC(=O)OCC(=O)Nc2ccc3[nH]c(=O)[nH]c3c2)cc1	-0.2	-6.3	6.9	1.3	2.1	nt
O=C(NC1CCCCN(Cc2ccc(OC(F)(F)F)cc2)C1=O)c1cccc(F)c1 (stereo not given)	-0.3	nt	-4.3	-2.0	nt	nt
SMILES	SIAE inh	TCR-CD3 inh	ABHD4 inh	PRMT1 inh	HTRA1 inhibitor	HTRA1 inh conf
CC1=NN(C(=O)CSCc2ccccc2)C(O)(c2ccc(F)cc2)C1 (stereo not given)	-2.0	8.8	-1.0	-0.5	5.0	nt
Cc1ccc(/C=C2/SC(=O)NC2=S)o1	nt	nt	nt	nt	40.2*	17.9
Cc1cccc2cc(-c3ccccc3)c(-c3ccccc3)c[n+]12	1.1	2.6	17.4	3.9	56.1*	74.1*
Cc1ccc(Nc2c(-c3ccccn3)nc3ccc(C)cn23)cc1	8.3	-4.0	10.7	-1.3	55.3*	57.5*
c1ccc(-c2nnc(-c3ccco3)o2)cc1	0.3	9.2	6.0	0.5	7.0	nt
O=C(N=C1N(Cc2ccccc2)[C@@H](Cc2ccccc2)[C@]2(C=C3CCCCC3n3c(=O)n(-c4ccccc4)c(=O)n32)N1C(=O)OCc1ccccc1)c1ccccc1 (stereo not given in full)	-2.8	nt	-3.9	3.7	nt	nt
COc1ccc([N+](=O)[O-])cc1NC(=O)C(C)c1ccccc1 (stereo not given)	0.7	-0.4	-0.7	-4.2	-7.9	nt
N#CCSc1nc(Nc2ccc3c(c2)OCO3)c2ccccc2n1	nt	nt	nt	nt	-12.8	nt
CC(C)Oc1ccc(-c2csc(N3CCC(C(N)=O)CC3)n2)cc1	0.8	nt	1.9	5.2	nt	nt
CCC(=O)NC(c1cccs1)c1cc(Cl)c2cccnc2c1O (stereo not given)	16.7	0.9	8.1	-5.8	53.7*	65.2*
Cc1occc1-c1nnc(SCC(=O)Nc2ccc3ncccc3c2)n1-c1ccccc1	-4.9	nt	-3.2	6.7	nt	nt
COc1cccc(NC(=S)N/N=C2\CC3CCC2(C)C3(C)C)c1 (stereo not given)	9.7	-1.6	0.0	0.8	-16.7	nt
Nc1ccc(N2CCCCC2)cc1N1CCCCC1	6.1	-0.5	23.1	5.9	51.2*	58.6*
CC(C)CNS(=O)(=O)/C=C/c1ccc(F)cc1CNC(=O)OC(C)(C)C	10.3	nt	-0.3	-3.7	nt	nt
COc1ccccc1N1C(=O)N(C(C)=O)C2C1Nc1ccccc1N2C (stereo not given)	11.2	1.9	25.9	3.6	49.2*	8.3
Nc1c(Cl)ncnc1N/N=C/c1ccnc2ccccc12	9.2	16.3	3.8	3.1	13.9	nt
C=CC#CC[N+]1(CC#Cc2ccccc2)CCOCC1	7.8	10.6	6.3	-7.2	56.6*	64.8*
Cc1ccc(Cn2cc(CN(C3CC3)S(=O)(=O)c3ccccc3Br)nn2)cc1	-3.3	nt	-2.7	-2.8	nt	nt
Cc1ccc(S(=O)(=O)CC(N)=O)cc1	-7.7	-5.2	-4.3	-1.3	-1.9	nt
COc1ccc(OC)c(-c2c3cc(O)c(=O)cc-3oc3cc(O)c(O)cc23)c1	nt	nt	nt	nt	85.5*	89.9*
CCOC(=O)[C@@]12CCCC3=C1N(CCC3)C(=O)[C@H]2CC(=O)NCCCOC	7.7	nt	0.8	0.7	nt	nt
